Six compounds from ChEMBL document CHEMBL3124940, “Design, synthesis and biological evaluation of D-ring opened galantamine analogs as multifunctional anti-Alzheimer agents” (Eur J Med Chem, 2014) can be followed below.

Where only a bound is given, the exact number is not on record here.

The target of one assay is Cholinesterase (Equus caballus, UniProt P81908). In words: Inhibition of equine serum BChE using butyrylthiocholine iodide as substrate preincubated for 5 mins followed by substrate addition measured after 5 mins by Ellman's method. Put shortly:
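Ellman's method with equine serum BChE and butyrylthiocholine iodide; DTNB read-out at 412 nm, 25 °C. Phosphate buffer pH 8.0. At least five concentrations (normally 10^-4 to 10^-9 M), each in triplicate, to build the inhibition curve. Data are means of at least three determinations.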
In general terms: In Ellman's method for cholinesterases, released thiocholine reacts with DTNB.

Assay [1] in a line: Selectivity ratio of IC50 for electric eel AChE to IC50 for equine serum BChE. Put shortly: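 AChE is electric eel Type VI-S with acetylthiocholine; BChE is equine serum with butyrylthiocholine. At least five concentrations, each in triplicate. Ratio = IC50(AChE)/IC50(BChE).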
Another assay concerns the target Acetylcholinesterase (Electrophorus electricus, UniProt O42275). In words: Inhibition of electric eel AChE using acetylthiocholine iodide as substrate preincubated for 5 mins followed by substrate addition measured after 5 mins by Ellman's method.

Broadly, the IC50 is the concentration that inhibits the measured activity by half.

Cholinesterase, sequence (P81908 whole entry): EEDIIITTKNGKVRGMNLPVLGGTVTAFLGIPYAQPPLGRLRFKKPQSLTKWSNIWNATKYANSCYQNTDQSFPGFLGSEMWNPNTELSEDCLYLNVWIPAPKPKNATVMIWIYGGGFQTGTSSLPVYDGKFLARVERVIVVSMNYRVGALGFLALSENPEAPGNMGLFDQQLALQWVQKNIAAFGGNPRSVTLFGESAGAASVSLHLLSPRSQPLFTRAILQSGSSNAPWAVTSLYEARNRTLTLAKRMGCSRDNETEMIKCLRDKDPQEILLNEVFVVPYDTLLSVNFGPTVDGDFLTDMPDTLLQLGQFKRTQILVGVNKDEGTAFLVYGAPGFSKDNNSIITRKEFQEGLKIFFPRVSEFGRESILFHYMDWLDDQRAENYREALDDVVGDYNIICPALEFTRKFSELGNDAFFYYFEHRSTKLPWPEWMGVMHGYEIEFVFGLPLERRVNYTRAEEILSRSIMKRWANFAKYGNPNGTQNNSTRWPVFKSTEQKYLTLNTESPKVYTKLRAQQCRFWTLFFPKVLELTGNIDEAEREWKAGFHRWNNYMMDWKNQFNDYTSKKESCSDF
Acetylcholinesterase, sequence (O42275 whole entry): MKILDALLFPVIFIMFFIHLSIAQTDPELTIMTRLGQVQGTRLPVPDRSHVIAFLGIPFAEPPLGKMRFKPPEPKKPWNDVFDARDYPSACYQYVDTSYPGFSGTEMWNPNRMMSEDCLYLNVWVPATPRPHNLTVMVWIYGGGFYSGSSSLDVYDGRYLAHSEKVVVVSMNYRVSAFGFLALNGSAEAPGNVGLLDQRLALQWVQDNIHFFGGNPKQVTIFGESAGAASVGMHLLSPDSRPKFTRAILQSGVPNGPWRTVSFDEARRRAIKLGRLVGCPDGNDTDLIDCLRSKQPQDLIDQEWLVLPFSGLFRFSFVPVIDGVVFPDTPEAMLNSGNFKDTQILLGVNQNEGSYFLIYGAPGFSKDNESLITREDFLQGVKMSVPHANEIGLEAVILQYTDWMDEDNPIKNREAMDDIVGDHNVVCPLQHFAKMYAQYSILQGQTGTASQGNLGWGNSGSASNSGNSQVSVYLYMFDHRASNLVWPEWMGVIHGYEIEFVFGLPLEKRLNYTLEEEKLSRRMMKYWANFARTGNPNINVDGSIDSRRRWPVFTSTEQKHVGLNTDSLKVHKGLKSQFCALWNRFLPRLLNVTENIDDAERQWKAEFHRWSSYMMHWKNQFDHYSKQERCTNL

`CCNCc1cccc2oc3cc(OC)ccc3c12`: the values for the half-inhibitory concentration (IC50) at Cholinesterase and on Acetylcholinesterase were 22.2 µM and 18.9 µM, respectively. Also, in assay [1], the Ratio IC50 was 0.85.

For `COc1ccc2c(c1)[nH]c1cccc(CNC(C)C)c12`, the IC50 against Cholinesterase was found to be 10.1 µM; on Acetylcholinesterase it was 50.8 µM. In addition, in assay [1], the Ratio IC50 came out at 5.03.

`COc1ccc2c(c1)oc1cccc(CNCc3ccccc3)c12`: the concentration for half-maximal inhibition (IC50) is 18.1 µM against Cholinesterase and over 50 µM on Acetylcholinesterase.

At Acetylcholinesterase, `CCN(C)Cc1cccc2oc3cc(OC)ccc3c12` returned an IC50 of over 50 µM.

For the compound `CCN(CC)Cc1cccc2oc3cc(OC)ccc3c12`, the IC50 was 27.4 µM at Cholinesterase and 39.1 µM against Acetylcholinesterase. Moreover, the Ratio IC50 in assay [1] is 1.43.

As for `COc1ccc2c(c1)[nH]c1cccc(CNCc3ccccc3)c12`, the IC50 against Cholinesterase is 29.9 µM; against Acetylcholinesterase, over 50 µM.
